Screens from PubChem.
Sampled rows, rich in hits. Any-hit rate of the full collection: about 2.6%.
E-sel inducer – induces E-selectin expression in human endothelial cells. P16581. HUVEC E-selectin immunofluorescence imaging; normalized: neutral wells 0, TNF-alpha wells 100. activation, % at 7.58 µM. 260,000 tested, 0.37% active. AID 686992;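 active = mean E-selectin-positive cell signal at least 10% of the positive control, reached in at least 60% of replicates, without over 20% cell loss; inconclusive = no rule given, readout overlaps actives, possibly toxicity-flagged; inactive = the rest, including those meeting only one limit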
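assay system = HUVEC, human umbilical vein endothelial cells | input = 3,000 HUVEC seeded per well | medium = EGM-2 growth medium on 0.1% gelatin-coated wells | dosing = one compound dose added by pin transfer | signal = immunofluorescence imaging | read-out basis = % PE-positive cells | control set = TNF-alpha, DMSO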
AF4-AF9 inh – MLL-AF4/AF9 protein interaction inhibition | AlphaScreen, biotin-AF4 peptide binding to FLAG-AF9 | 350,000 tested, 0.47% active | inhibition, % at 10 µM | AID 651704 | P42568;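 active = every replicate reaching a set inhibition limit, whatever the replicate mean, cut at about 25% in these data; inconclusive = mean inhibition reaches that limit but some replicates miss it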;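 also: 0% = plate neutral control median and 100% = total signal loss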
GSIS activator – primary screen for activators of insulin secretion dependent on glucose, INS-1E cells, GLuc reporter luminescence. activation, % at 16.6 µM. 370,000 tested, 0.61% active. AID 743287. INS-1E GLuc reporter insulin secretion, 2-3 h;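 active = lowest replicate activation of at least 40%, so every replicate reaches that level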;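 also: 0% = median of neutral control wells and 100% = median of IBMX positive control wells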
RAD54 inh – RAD54 (human) branch migration inhibition; 360,000 tested, 0.14% active; Q92698; RAD54 Holliday junction branch migration, FAM/BHQ fluorescence; inhibition, % at 10.4 µM; AID 602329;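 active = mean normalized replicate activity at least 40 and at least half of replicates scoring 40 or more; inconclusive = only one of the two criteria met; inactive = mean below 40 and under half of replicates reaching 40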;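 also: 0% = median of neutral control wells and 100% = median of positive control wells; inhibitors cause a drop in the FAM fluorescence signal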
RAD52 anneal inh – inhibitors of human RAD52 DNA annealing. 360,000 tested, 0.46% active. recombinant RAD52 DNA annealing, FRET fluorescence. inhibition, % at 18.7 µM. AID 651710;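 active = every replicate showing at least 50% inhibition; inconclusive = mean inhibition at least 50% but not in every replicate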
Target sequence (P43351 whole entry, looked up): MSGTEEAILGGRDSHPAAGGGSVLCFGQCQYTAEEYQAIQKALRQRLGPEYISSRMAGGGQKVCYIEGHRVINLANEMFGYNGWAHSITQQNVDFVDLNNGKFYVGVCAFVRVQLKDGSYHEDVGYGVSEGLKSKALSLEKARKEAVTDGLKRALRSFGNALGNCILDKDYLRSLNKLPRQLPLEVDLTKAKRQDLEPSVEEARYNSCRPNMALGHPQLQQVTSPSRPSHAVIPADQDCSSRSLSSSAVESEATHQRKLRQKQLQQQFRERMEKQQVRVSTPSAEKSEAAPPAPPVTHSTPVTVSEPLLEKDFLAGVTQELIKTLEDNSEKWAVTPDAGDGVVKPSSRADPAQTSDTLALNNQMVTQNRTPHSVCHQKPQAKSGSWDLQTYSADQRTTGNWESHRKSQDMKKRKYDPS
rRNA inh HTS – inhibits bacterial ribosomal RNA function over humanized ribosomes; E. coli WT GFP vs humanized-ribosome RFP mutants, fluorescence, 24 h; active compounds read low; DMSO median 0, no signal -100; GFP signal change (wild-type ribosome), % (no concentration beside the values); 350,000 tested, 1.6% active; AID 720706;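 active = significant combined selectivity score with lowered wild-type GFP, culture density cut under 30%, mutant RFP and density less affected; inactive = any of these conditions unmet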
DNA binding – DNA binding artifact in Rad54 counter-screen; Acridine orange-DNA displacement, fluorescence polarization, 20 min; shares compounds with RAD54 inh; 460 tested, 8% active; AC50, µM (highest dose often 35 µM), for the others: at the highest dose activity change, negative = DNA binding;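 active = signal drop giving an AC50 within twice the top valid tested concentration of each sample, actives reach about 35 µM in these data; inactive = activity opposite to expected, plus the rest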;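 also: polarization loss reports compound binding to salmon sperm DNA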
Starred values were filed as active, the others as inactive; ? = inconclusive; . = no result given.

SMILES	E-sel inducer	AF4-AF9 inh	GSIS activator	RAD54 inh	RAD52 anneal inh	rRNA inh HTS	others
C[C@@H]1CN([C@H](C)CO)C(=O)Cc2cc(NC(=O)CCCN(C)C)ccc2O[C@@H]1CN(C)S(=O)(=O)c1ccccc1	?	1.5	6.7	-1.3	-8.6	6.4
CC(C)N1CCc2c(sc(NC(=O)c3ccc(C(=O)c4ccccc4)cc3)c2C(N)=O)C1	0.0	14.8	-10.7	50.5*	-66.4	-52.3	DNA binding=-8.6%
OCCNCc1ccc(OCc2ccc(Cl)cc2Cl)cc1	.	-0.4	19.6	.	12.7	-18.9
CCCNc1cc(C)oc(=O)c1C(=O)CCC	.	.	88.1*	-14.2	.	.
CNC[C@H]1OCCCC[C@@H](C)Oc2ccc(NC(=O)NC3CCCCC3)cc2C(=O)N([C@H](C)CO)C[C@H]1C	-0.1	-1.0	-6.2	11.0	-82.6	3.9
CC(=O)N1[C@H](CN(C(=O)c2ccccc2)C(C)C)[C@@H](c2ccccc2)[C@@H]1CO	1.2	-0.2	8.7	-6.4	-21.4	0.1
O=C(NCC[C@@H]1CC[C@@H](NS(=O)(=O)Cc2ccccc2)[C@@H](CO)O1)C1CCCC1	-0.2	-0.7	1.4	-4.3	-7.9	-0.9
C[C@H](CO)N1C[C@H](C)[C@H](CN(C)C(=O)Nc2ccc(F)cc2)Oc2ccc(NC(=O)Nc3ccc4c(c3)OCO4)cc2C1=O	0.1	.	-0.4	-1.8	.	-3.9
N/C(=N\OC(=O)c1ccc(F)cc1)c1nonc1N	-0.1	0.6	25.6	.	-9.2	-1.2
Cc1cccn2c(=O)c3cc(C(=O)NCCc4ccccc4)c(=N)n(CCCn4ccnc4)c3nc12	.	.	.	51.8*	.	.	DNA binding=-3.6%
Cc1cc(NCCCN(C)C)n2c(nc3ccccc32)c1C#N	0.2	-0.7	-5.3	69.5*	45.7	-2.4	DNA binding=-13.5%
Cc1ccccc1NS(=O)(=O)c1nnc(NC(=O)c2ccccc2F)s1	0.0	2.7	-10.3	-2.6	-12.2	-14.6
CCOC(=O)c1cc(-c2ccncc2)nc2c1c(C)nn2-c1ccccn1	.	.	65.6*	65.2*	.	.	DNA binding=-8.4%
CCCNc1nc2nc3ccccn3c(=O)c2cc1C(=O)NCCN1CCOCC1	.	-1.5	11.5	?	38.7	1.4	DNA binding=-12.1%
O=C(NCC1CC1)[C@@H]1[C@@H](CO)[C@@H]2Cn3c(cccc3=O)[C@@H]2N1Cc1cncnc1	0.1	0.9	0.0	7.5	7.2	-0.1
CCCNC(=O)Nc1ccc2c(c1)C(=O)N(C)C[C@@H](OC)[C@H](C)CN(Cc1cncnc1)[C@H](C)CO2	0.1	-2.2	6.8	3.3	3.0	-1.2
OCCN1CCN(c2ncnc3c2sc2nc(N4CCOCC4)c4c(c23)CCC4)CC1	.	-4.9	-12.7	53.1*	15.4	-13.1	DNA binding=-8.2%
CC(=O)N(C)C[C@@H]1Oc2cc(-c3ccc(C#N)cc3)ccc2S(=O)(=O)N([C@H](C)CO)C[C@H]1C	0.0	2.2	4.9	2.5	11.6	-1.4
COC(=O)c1c(NC(=O)c2ccco2)sc2c1CCN(C(C)C)C2	0.2	-0.1	-11.5	61.8*	30.5	14.7	DNA binding=-8.7%
C[C@@H]1CN([C@@H](C)CO)C(=O)Cc2cc(NC(=O)NC3CCCCC3)ccc2O[C@@H]1CN(C)C(=O)Nc1cccc2ccccc12	-0.3	0.1	-6.4	4.5	-22.8	0.4
Cc1ccc(-c2nc(NCCCO)c3ccccc3n2)cc1	.	3.7	.	?	-6.2	-15.5	DNA binding=-1.6%
CC(=O)c1cccc(NC(=S)NC(=O)c2cncc(Br)c2)c1	.	-1.9	3.7	-0.5	-20.2	-19.3
COc1ccc2cc3cc(C(=O)NCCCN4CCC(C)CC4)oc3nc2c1	.	.	.	58.3*	.	.	DNA binding=-20.0%
Cc1cc(C)c2c(N)c(S(=O)(=O)c3ccccc3)sc2n1	-1.6	.	.	-5.4	.	.
N/C(=N/O)c1nc(N2CCCCC2)nc(N2CCCCC2)n1	.	.	.	10.9	.	.
SMILES	E-sel inducer	AF4-AF9 inh	GSIS activator	RAD54 inh	RAD52 anneal inh	rRNA inh HTS	others
c1ccc(-c2nc(NCCCn3ccnc3)c3oc4ccccc4c3n2)cc1	.	21.4	-61.1	?	49.6	-60.0	DNA binding=-15.2%
Cc1noc(C)c1NC(=O)N(C)C[C@H]1OCCCC[C@@H](C)Oc2ccc(NC(=O)CCC(F)(F)F)cc2C(=O)N([C@H](C)CO)C[C@@H]1C	-0.3	-1.7	16.2	-3.9	-3.8	1.5
O=C1Oc2ccccc2C(=O)/C1=C/N1CCN(c2ccccc2F)CC1	-3.6	-2.0	.	.	-34.0	-30.3*
COc1ccc(-c2nc3ccc(Br)cn3c2Cc2cccc(Cl)c2)cc1OC	-0.8	0.2	14.1	-6.1	0.3	-27.2*
COc1cc2sc3cc(NCC[C@@H]4CCCN4C)ccc3c(=O)c2cc1OC	.	5.8	3.1	75.5*	3.1	-12.1	DNA binding=-22.5%
O=C(CC1CC1)N1CC2(C1)[C@@H](c1ccccc1)[C@H](CO)N2C(=O)c1cccnc1	0.5	-4.4	4.7	.	-1.0	2.6
Cc1cccn2c(=O)c3cc(C(=O)NCc4ccccc4)c(=N)n(CCCN4CCOCC4)c3nc12	.	5.8	18.0	61.1*	32.4	9.0	DNA binding=-15.4%
COc1ccc(-c2cc3ccccc3nc2N)cc1OC	8.4	-0.4	6.9	5.8	-12.7	-5.0
C[C@@H]1CN([C@H](C)CO)C(=O)c2cc(NS(=O)(=O)c3cn(C)cn3)ccc2O[C@@H](C)CCCCO[C@H]1CN(C)Cc1ccc(C(=O)O)cc1	0.5	.	15.2	-2.2	.	0.2
Cc1cc[n+](CC(=O)c2ccc3c(c2)OCCO3)cc1	.	-2.7	1.0	5.0	-19.4	17.7
Nc1c(C(=O)NCCN2CCOCC2)c2nc3ccccc3nc2n1-c1ccc2c(c1)OCO2	.	.	1.8	?	.	.	DNA binding=10.6%
CC1CCN(CCCNC(=O)c2cc3c(Cl)nc4ccccc4c3s2)CC1	0.6	7.3	13.6	89.4*	49.7	-15.9	DNA binding=-20.2%
COc1ccc(CO/N=C/c2c(C)[nH]c(=O)[nH]c2=O)cc1	.	.	44.0*	2.4	.	.
CO[C@H]1CN(C)C(=O)c2cc(NC(C)=O)ccc2OC[C@@H](C)N(C(=O)Cc2ccccn2)C[C@@H]1C	0.0	28.6*	5.4	3.5	-19.6	3.8
COc1cccc(CN2C[C@@H]3N[C@H](C2)C3c2ccc(-c3ccncc3)cc2)c1 (some centres undefined)	0.1	10.5	6.3	.	-8.1	0.7
